This is a sample that favours compounds with a hit; in the whole collection about 2.1% have one here.
Hck Nef HTS: inhibitors of Nef-activated human Hck kinase, primary screen, biochemical, Z-Lyte FRET, 384-well, Hck-YEEI. Recombinant Hck-YEEI plus Nef, Z-Lyte FRET kinase assay. inhibition, % at 20 µM. 220,000 compounds, 0.68% hits;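 active = Hck-Nef kinase inhibition above about 50%, limit read from the data; inactive = inhibition below that limit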;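 note: 0% = DMSO with Hck plus Nef and 100% = Hck alone without Nef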
RanGTP-Impb inh: inhibitors of RanGTP-importin-beta interaction, primary screen, biochemical, FRET, CFP-Ran, YFP-importin-beta, homogeneous. Ran GTPase (GTP-bound) - importin-beta complex. cell-free CFP-Ran/YFP-importin-beta FRET ratio. inhibition, % (concentration not given with the values). 300,000 compounds, 1.1% hits;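 active = more than half of the replicate wells show a fall in the fluorescence ratio signal beyond about 16%, limit read from the data, passing the limit was not always enough; inconclusive = exactly half of the replicate wells pass the set limit; inactive = fewer than half of replicates pass the limit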;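 note: 0% = DMSO wells and 100% = Ran loaded with GDP instead of GTP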
Runt-CBFb FRET: inhibitors of RUNX1 Runt–CBFb binding, primary screen, biochemical, FRET, Cerulean-Runt, Venus-CBFb, uHTS | Runt-related transcription factor 1 (Homo sapiens) + Core-binding factor subunit beta … | Cerulean-Runt/Venus-CBFb FRET ratio 530/480, 1 h | inhibition, % at 20 µM | 220,000 compounds, 0.46% hits | AID 1496, 2009;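 active = inhibition over about 50% at 20 µM in the single-dose screen, limit read from the data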;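 note: 0% = DMSO wells and 100% = excess unlabeled CBFb competitor control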
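Assay system: Cerulean-Runt domain fusion protein, energy donor; Signal: fluorescence energy transfer, 422 nm excitation, 530/480 nm emission; Timing: 1 h compound exposure, room temperature; Control set: unlabeled CBFb; Medium: Tris buffer pH 7.5 with salts and BSA; Compound: single test concentration of 20 µM, 1% DMSO final; Probe or stimulus: Venus-CBFb 100 nM.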
Runt-SMMHC FRET: inhibitors of RUNX1 Runt–CBFb-SMMHC binding, primary screen, biochemical, FRET, Cerulean-Runt, Venus-CBFb-SMMHC, uHTS; Runt-related transcription factor 1 (Homo sapiens) + Core-binding factor subunit beta …; Cerulean-Runt/Venus-CBFb-SMMHC FRET ratio 530/480, 1 h; inhibition, % at 20 µM; 220,000 compounds, 0.74% hits;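 active = mean inhibition across duplicate retests at 20 µM reaching about 50%, limit read from the data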;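 note: 0% = DMSO wells and 100% = wells with excess untagged CBFb-SMMHC; inhibitors lower the FRET ratio by blocking Runt binding to CBFb-SMMHC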
DSG3 Ab inh: inhibitors of pemphigus antibody binding to DSG3, primary screen, biochemical, bead-based, flow cytometry, scFv-GFP. DSG3-coupled beads, scFv-anti-DSG3-GFP binding; stronger effect = lower value. binding (percent of control), % at 10 µM. 310,000 compounds, 0.48% hits;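 active = binding more than 3 SD below its plate's average and above zero; inconclusive = below that plate limit but binding exactly zero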
p-CIP stab down: p/CIP-EGFP fusion destabilizers, primary screen, fluorescence, F442A cells; Q05BA5; 16 h; decrease of EGFP signal, % at 10 µM; 290,000 compounds, 0.01% hits;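 active = EGFP signal decrease of at least 30% at 10 µM or well 3 SD below plate mean, unless failing retest; inactive = the rest, including hits failing retest or dose response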
YIC FRET counter: YIC intramolecular FRET probe signal interference, dose response, counter-screen for RanGTP-importin-beta inhibitor project, biochemical, fluorescence FRET | 1,000 compounds, 40% hits | IC50, µM | shares compounds with RanGTP-Impb inh | Purified YIC probe, intramolecular FRET ratio YFP/CFP;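 active = fitted half-maximal inhibitory concentration no more than tenfold above the top dose tested; inconclusive = flat fit with 30 to 70% activity, or poor fit; inactive = half-maximal concentration beyond tenfold above the top dose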
An asterisk follows results filed as active.

What do the screens show for `CN(C)S(=O)(=O)c1cccc(NC(=O)COC(=O)/C=C/c2ccc(Br)o2)c1`?
Hck Nef HTS: 19; RanGTP-Impb inh: -2; Runt-CBFb FRET: 4; Runt-SMMHC FRET: -1; DSG3 Ab inh: 96; p-CIP stab down: 7

Results for CCOC(=O)C1C(=O)C(=O)N(C2CCCCC2)C1C(=O)OCC (configuration not stated) ?
DSG3 Ab inh: 86

Results for COc1cc(OC)cc(C(=O)N[C@H](C(=O)NC2CCCc3ccccc32)C(C)C)c1 (some centres not stated) ?
DSG3 Ab inh: 97

How did Cc1cc(C)c(C#N)c(Nc2ccccc2C)n1 do in these assays?
RanGTP-Impb inh: 19*; DSG3 Ab inh: 121; p-CIP stab down: -2; YIC FRET counter: >50

How did O=C(Nc1ccnc(-c2ccncc2)n1)c1ccc(Cl)cc1 do in these assays?
Hck Nef HTS: 24; RanGTP-Impb inh: 23*; Runt-CBFb FRET: 2; Runt-SMMHC FRET: -7; DSG3 Ab inh: 83; p-CIP stab down: 10; YIC FRET counter: >50

What do the screens show for `C#CCOc1ccc(C2C3=C(CC(C)(C)CC3=O)N(CC(=O)O)C3=C2C(=O)CC(C)(C)C3)cc1OC`?
RanGTP-Impb inh: 22*; DSG3 Ab inh: 96; p-CIP stab down: 9; YIC FRET counter: 39*

What do the screens show for `O=C(Nc1ccnn1C1CCNCC1)c1ccc2c(c1)OCO2`?
DSG3 Ab inh: 94

Results for Cc1c(C(=O)Nc2cc(F)ccc2F)sc2nc3n(c(=O)c12)CCCCC3 ?
RanGTP-Impb inh: 3; DSG3 Ab inh: 97; p-CIP stab down: -6

What do the screens show for `Cc1cc(Nc2ccccc2)nn1C(=O)c1ccccc1`?
Hck Nef HTS: 3; RanGTP-Impb inh: 18*; Runt-CBFb FRET: -2; Runt-SMMHC FRET: -6; DSG3 Ab inh: 122; p-CIP stab down: -1; YIC FRET counter: >50

Results for COc1cc(C(C)n2nnc3ccccc32)ccc1O (configuration not stated) ?
DSG3 Ab inh: 102

What do the screens show for `C=CCn1c(SCC(=O)N2CCCCC2)nnc1-c1ccncc1`?
Hck Nef HTS: 11; RanGTP-Impb inh: 36*; Runt-CBFb FRET: 0; Runt-SMMHC FRET: -2; DSG3 Ab inh: 114; p-CIP stab down: 8; YIC FRET counter: >50

What do the screens show for `Cc1nc2ccc(NC(=O)c3nn(CC(C)C)c(=O)c4ccccc34)cc2s1`?
Hck Nef HTS: 0; RanGTP-Impb inh: 20*; Runt-CBFb FRET: -2; Runt-SMMHC FRET: -4; DSG3 Ab inh: 130; p-CIP stab down: 10; YIC FRET counter: >50

What do the screens show for `Cc1nccn1-c1c2c(c(C#N)c3nc4ccccc4n13)CCCC2`?
DSG3 Ab inh: 105

Results for N#CC1=C(N)SC(N)=C(C#N)C1c1cccc(Oc2ccccc2)c1 ?
Hck Nef HTS: 5; RanGTP-Impb inh: 24*; Runt-CBFb FRET: 39; Runt-SMMHC FRET: 78*; DSG3 Ab inh: 123; p-CIP stab down: 4; YIC FRET counter: >50

Results for c1ccc2[nH]c(SCc3cn4ccccc4n3)nc2c1 ?
Hck Nef HTS: 2; RanGTP-Impb inh: inconclusive; Runt-CBFb FRET: 0; Runt-SMMHC FRET: 1; DSG3 Ab inh: 93; p-CIP stab down: -12

Results for CCSc1nnc(-c2cc(Br)ccc2N=Cc2c(C)[nH]n(-c3ccccc3)c2=O)c(=O)[nH]1 ?
Hck Nef HTS: 7; RanGTP-Impb inh: 18*; Runt-CBFb FRET: -1; Runt-SMMHC FRET: -10; DSG3 Ab inh: 102; p-CIP stab down: 7; YIC FRET counter: >50

How did N=C(N)SCc1nc2ccccc2c(=O)n1-c1ccccc1Cl do in these assays?
Hck Nef HTS: 1; RanGTP-Impb inh: 26*; Runt-CBFb FRET: 0; Runt-SMMHC FRET: 0; DSG3 Ab inh: 109; p-CIP stab down: -16; YIC FRET counter: >50

How did CCN(CC)S(=O)(=O)c1ccc(NC(=O)c2ccc(Sc3nncn3C)c([N+](=O)[O-])c2)cc1 do in these assays?
Hck Nef HTS: 0; RanGTP-Impb inh: 23*; Runt-CBFb FRET: -4; Runt-SMMHC FRET: 2; DSG3 Ab inh: 88; p-CIP stab down: -6; YIC FRET counter: >50

Results for COCCN1CC(C(=O)N2CCC(Oc3ccccc3OC)CC2)CCC1=O (configuration not stated) ?
RanGTP-Impb inh: 3; DSG3 Ab inh: 100; p-CIP stab down: -6

How did CN1CCc2c(sc(NC(=O)c3ccc(S(=O)(=O)N4CCOCC4)cc3)c2C(N)=O)C1 do in these assays?
Hck Nef HTS: -1; RanGTP-Impb inh: 19*; Runt-CBFb FRET: 1; Runt-SMMHC FRET: 2; DSG3 Ab inh: 107; p-CIP stab down: -12; YIC FRET counter: 46*

Results for COc1ccccc1/C=C/c1nc2ccc(OC(C)=O)cc2c(=O)o1 ?
RanGTP-Impb inh: 1; DSG3 Ab inh: 94; p-CIP stab down: -3

How did COc1ccc(OC)c(N(CC(=O)O)S(=O)(=O)c2ccc(OC)c(OC)c2)c1 do in these assays?
Hck Nef HTS: -2; RanGTP-Impb inh: 21*; Runt-CBFb FRET: 0; Runt-SMMHC FRET: 1; DSG3 Ab inh: 104; p-CIP stab down: 0; YIC FRET counter: >50

Results for COc1ccc(CCNC(=O)c2cc3c(=O)n4ccccc4nc3n(C3CCCCC3)c2=N)cc1OC ?
RanGTP-Impb inh: 23*; DSG3 Ab inh: 102; p-CIP stab down: 6; YIC FRET counter: 26*

How did N#CC1=C2SCN(Cc3ccco3)CN2C(=O)CC1c1ccc(Cl)cc1 (configuration not stated) do in these assays?
Hck Nef HTS: -1; RanGTP-Impb inh: -4; Runt-CBFb FRET: 30; Runt-SMMHC FRET: 23; DSG3 Ab inh: 98; p-CIP stab down: -10

What do the screens show for `O=S(=O)(c1cc(Br)ccc1Br)N1CCCCCC1`?
RanGTP-Impb inh: 1; DSG3 Ab inh: 116; p-CIP stab down: -11

High-throughput results deposited in PubChem by several laboratories.
